In the library only some 2.9% were active in any assay of this set; here they are far more common.
DENV2 CPE rescue: inhibitors of DENV2 cytopathic effect, primary screen, cell-based, plate reader, single concentration. CPE inhibition, % at 9.99 µM. hit rate 1.7% among 350,000. DENV2-infected cells, cytopathic effect rescue; in the data active = CPE inhibition above about 20%, passing the limit was not always enough; inconclusive = no clear call, values can overlap the other calls; tested in BHK-21 cells;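 also: 0% = median of neutral control wells and 100% = median of positive control wells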
ERAP1 inh: human ERAP1 aminopeptidase inhibitors, primary screen, biochemical, single point, plate reader; Endoplasmic reticulum aminopeptidase 1 (Homo sapiens), Q9NZ08; recombinant ERAP1, Leu-AMC fluorescence, 60 min; inhibition, % at 10.7 µM; hit rate 0.15% among 340,000;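 active = mean replicate inhibition of at least 30%, or all replicates individually reaching that 30% level; inactive = mean below 30% and not every replicate reaching it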;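 also: 0% = neutral control wells and 100% = L-leucinethiol positive control wells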
S100A4 inh HTS: inhibitors of S100A4-myosin IIA peptide binding, primary screen, biochemical, fluorescence polarization, TAMRA-MyoIIA peptide | inhibition, % at 10.7 µM | AID 652163, 2013 | Protein S100-A4 (Homo sapiens), P26447 | hit rate 0.14% among 360,000;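 active = mean inhibition of at least 70% across replicates, with every replicate also reaching that level; inconclusive = mean inhibition reaches 70% but some replicates fall short; inactive = mean inhibition below 70%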
Target sequence (P26447 whole entry, looked up): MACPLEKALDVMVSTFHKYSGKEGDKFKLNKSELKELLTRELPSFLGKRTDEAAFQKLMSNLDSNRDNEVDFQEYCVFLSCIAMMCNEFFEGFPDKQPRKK
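Test system: S100A4 monomer protein; Medium: HEPES pH 7.2 with CaCl2, KCl, NaCl, DTT, Triton; Probe or stimulus: TAMRA-labelled myosin IIA heavy-chain peptide probe, 5 nM; Doses: one dose per compound; Times: polarization read 5 min after assay mix addition, stable 5–60 min; Benchmarks: neutral control DMSO, positive control TFP.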
CAL PDZ FP-1: untagged CAL PDZ binding inhibitors, primary screen, biochemical, fluorescence polarization, HTS; Golgi-associated PDZ and coiled-coil motif-containing protein (Homo sapiens), Q9HD26; purified CAL PDZ, TMR-peptide fluorescence polarization, 1 h; inhibition, % at 24.9 µM; hit rate 0.92% among 300,000; AID 602252, 2012;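 active = mean inhibition of at least 30% with at least half of replicates also reaching 30%; inconclusive = no clear call, values can overlap the other calls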;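 also: 0% = DMSO neutral control and 100% = excess unlabeled competitor peptide PRC23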
CAL PDZ FP-2: CAL PDZ peptide-binding inhibitors, primary screen, biochemical, fluorescence polarization, Cer-tagged CAL PDZ, HTS; Golgi-associated PDZ and coiled-coil motif-containing protein (Homo sapiens), Q9HD26; purified CAL PDZ, TMR-peptide fluorescence polarization, 1 h; inhibition, % at 20 µM; hit rate 0.02% among 330,000; AID 504414, 2011;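 active = highest replicate inhibition of at least 40%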;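 also: plate controls were DMSO neutral control wells for no effect and unlabeled competitor peptide control wells for full effect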
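Test system: purified CerCALP PDZ construct; Compound dosing: one concentration, 20 µM compound; Also added: TMR-labelled reporter peptide T*-PRC34 bound in PDZ groove; Read-out: inhibition from polarization loss; Controls: unlabelled peptide and DMSO controls; Signal: FP readout, S and P plane fluorescence; Incubation: 1 h at RT.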
SIRT5 inh: SIRT5 desuccinylase inhibitors, primary screen, biochemical, fluorescence imaging, single point, set 5; NAD-dependent protein deacylase sirtuin-5, mitochondrial (Homo sapiens), Q9NXA8; Purified SirT5, succinyl-peptide AMC, trypsin-coupled fluorescence; inhibition, % at 15 µM; hit rate 1.1% among 330,000; in the data active = inhibition above about 15%; inconclusive = no clear call, values can overlap the other calls
Target sequence (Q9NXA8 whole entry, looked up): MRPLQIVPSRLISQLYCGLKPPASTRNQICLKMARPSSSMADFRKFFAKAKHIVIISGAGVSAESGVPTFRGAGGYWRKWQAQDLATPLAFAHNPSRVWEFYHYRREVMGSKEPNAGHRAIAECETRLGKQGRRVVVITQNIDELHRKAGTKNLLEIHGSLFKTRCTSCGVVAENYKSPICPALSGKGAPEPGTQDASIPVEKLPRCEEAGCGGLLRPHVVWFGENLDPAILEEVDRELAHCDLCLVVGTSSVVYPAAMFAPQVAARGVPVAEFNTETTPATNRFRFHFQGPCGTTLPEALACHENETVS
Starred values were filed as active, the others as inactive.

`COCC(=O)Nc1ccc2c(c1)C(=O)N(C)C[C@@H](OC)[C@H](C)CN(Cc1cncnc1)[C@@H](C)CO2` gave DENV2 CPE rescue 21*, ERAP1 inh 1, S100A4 inh HTS 4 and SIRT5 inh -1.
`C[C@@H]1CN([C@H](C)CO)C(=O)c2cc(C#Cc3ccccc3F)cnc2O[C@H]1CN(C)C(=O)C1CCOCC1` gave DENV2 CPE rescue 35*, ERAP1 inh -2, S100A4 inh HTS -5 and SIRT5 inh 1.
O=C(CSc1ccccc1C(=O)O)NCc1ccccc1 was read as DENV2 CPE rescue 5, ERAP1 inh 2, S100A4 inh HTS 1, CAL PDZ FP-1 8, CAL PDZ FP-2 0 and SIRT5 inh 15*.
COCC#Cc1ccc2c(c1)O[C@H](CN(C)Cc1ccccc1)[C@H](C)CN([C@H](C)CO)S2(=O)=O was read as DENV2 CPE rescue 2, ERAP1 inh 6, S100A4 inh HTS 10 and SIRT5 inh -3.
Screening CC12CCC(=O)CC1CCC1C2CCC2(C)C1CCC2(O)C(=O)CO (centres undefined) returned DENV2 CPE rescue -5, ERAP1 inh -2, S100A4 inh HTS -2, CAL PDZ FP-1 0, CAL PDZ FP-2 0 and SIRT5 inh -2.
COc1ccc(NC(=O)N(C)C[C@@H]2OCCCC[C@H](C)Oc3ccc(NS(=O)(=O)c4ccccc4)cc3C(=O)N([C@H](C)CO)C[C@H]2C)cc1 was read as DENV2 CPE rescue 58*, ERAP1 inh 1, S100A4 inh HTS -1 and SIRT5 inh 1.
Screening Cc1ccc(S(=O)(=O)Nc2ccc3c(c2)C(=O)N([C@@H](C)CO)C[C@@H](C)[C@@H](CN(C)S(=O)(=O)c2ccc(Cl)cc2)OCCCC[C@@H](C)O3)cc1 returned DENV2 CPE rescue -5.
COc1ccc(-n2nnc3c(SCC(=O)N4CCCc5ccccc54)ncnc32)cc1 was read as DENV2 CPE rescue 2, ERAP1 inh 2, S100A4 inh HTS -7, CAL PDZ FP-1 60*, CAL PDZ FP-2 15 and SIRT5 inh -3.
N#C[C@H]1[C@H](c2ccc(C#Cc3ccccc3F)cc2)[C@H](CO)N1C(=O)C1CC1 was read as DENV2 CPE rescue 30*, ERAP1 inh -3, S100A4 inh HTS 4 and SIRT5 inh -2.
`CC(C)c1ccc(NC2CCCN(C(=O)c3ccnn3C)C2)cc1` (centres undefined) gave DENV2 CPE rescue 9, ERAP1 inh 0, S100A4 inh HTS -1, CAL PDZ FP-1 55*, CAL PDZ FP-2 -1 and SIRT5 inh 4.
For O=C(COCc1ccccc1)N[C@@H]1c2ccccc2CC[C@H]1OCc1ccccc1 the results were DENV2 CPE rescue -2, ERAP1 inh 0, S100A4 inh HTS 1, CAL PDZ FP-1 -5, CAL PDZ FP-2 0 and SIRT5 inh -3.
Cc1noc(C)c1NC(=O)N(C)C[C@H]1OCCCC[C@H](C)Oc2ccc(NC(=O)NC(C)C)cc2C(=O)N([C@H](C)CO)C[C@@H]1C was read as DENV2 CPE rescue 102*, ERAP1 inh 1, S100A4 inh HTS 29 and SIRT5 inh 5.
Screening O=C(C1=C[C@H](c2ccc(C(F)(F)F)cc2)C[C@H](OCc2ccc(CO)cc2)O1)N1CCCC1 returned DENV2 CPE rescue 0, ERAP1 inh -2, S100A4 inh HTS 0 and SIRT5 inh 1.
For CCCOc1ccc(N2C(=O)CC(N(CCc3ccc(OC)cc3)C(=O)/C=C/C(=O)O)C2=O)cc1 (centres undefined) the results were DENV2 CPE rescue 4, ERAP1 inh -1, S100A4 inh HTS 0, CAL PDZ FP-1 0, CAL PDZ FP-2 -1 and SIRT5 inh 42*.
CCC(=O)N[C@@H]1CC[C@@H](CC(=O)NCc2ccccc2OC)O[C@@H]1CO was read as DENV2 CPE rescue -8, ERAP1 inh -2, S100A4 inh HTS 6 and SIRT5 inh -3.
CC(C)NC(=O)N(C)C[C@H]1Oc2ncc(C#CCc3ccccc3)cc2C(=O)N([C@H](C)CO)C[C@@H]1C was read as DENV2 CPE rescue 14, ERAP1 inh 7, S100A4 inh HTS -85 and SIRT5 inh 3.
CN1CCN(C(=O)C[C@H]2CC[C@@H]3[C@H](COC[C@H](O)CN3Cc3cccc(F)c3)O2)CC1 was read as DENV2 CPE rescue -4.
Screening CC(CN1CCN(Cc2ccccc2)CC1)c1ccccc1 (centres undefined) returned DENV2 CPE rescue -5, ERAP1 inh 4, S100A4 inh HTS 1, CAL PDZ FP-1 6, CAL PDZ FP-2 -1 and SIRT5 inh -1.
For Cc1nnsc1C(=O)NC1CCCc2c1cnn2-c1ccc(C(C)(C)C)cc1 (centres undefined) the results were DENV2 CPE rescue 19, ERAP1 inh 2, S100A4 inh HTS -2, CAL PDZ FP-1 60*, CAL PDZ FP-2 -1 and SIRT5 inh 2.
`CC(=O)N[C@H]1C[C@@H]2O[C@H](CO)CC[C@@H]2O[C@@H]1CCc1ccc(C#CCc2ccccc2)cc1` gave DENV2 CPE rescue 0, ERAP1 inh 3, S100A4 inh HTS 1 and SIRT5 inh -8.
COc1ccc(S(=O)(=O)Nc2ccc3c(c2)CC(=O)N([C@H](C)CO)C[C@@H](C)[C@H](CN(C)CC2CCCCC2)O3)cc1 was read as DENV2 CPE rescue 0, ERAP1 inh 0, S100A4 inh HTS 0 and SIRT5 inh 13.
O=C(NNC(=O)c1ccc[nH]1)Nc1cccc(C(F)(F)F)c1 was read as DENV2 CPE rescue 7, S100A4 inh HTS -3, CAL PDZ FP-1 71*, CAL PDZ FP-2 -1 and SIRT5 inh -3.
Screening COc1ccc(NC2CCCN(C(=O)c3csc(C(C)C)n3)C2)cc1OC (centres undefined) returned DENV2 CPE rescue -1, ERAP1 inh 2, S100A4 inh HTS 11, CAL PDZ FP-1 7, CAL PDZ FP-2 0 and SIRT5 inh -6.
Screening Cc1nn(CC(=O)N2CCc3ccccc3C2)c(C)c1[N+](=O)[O-] returned DENV2 CPE rescue 1, ERAP1 inh -5, S100A4 inh HTS -4, CAL PDZ FP-1 -4, CAL PDZ FP-2 -1 and SIRT5 inh 2.
For COc1cc2cc(CCCOC(=O)CCCC(=O)O)oc(=O)c2cc1OC the results were DENV2 CPE rescue 38*, ERAP1 inh -1, S100A4 inh HTS 3, CAL PDZ FP-1 -5 and CAL PDZ FP-2 1.
COc1ccc2[nH]c(O)c(N=NC(=O)c3ccc(NS(=O)(=O)c4cccs4)cc3)c2c1 was read as DENV2 CPE rescue 10, ERAP1 inh 1, S100A4 inh HTS 1, CAL PDZ FP-1 46*, CAL PDZ FP-2 -1 and SIRT5 inh -5.
`O=C(C[C@@H]1C=C[C@H](NS(=O)(=O)c2ccc(F)cc2)[C@H](CO)O1)NC1CCCCC1` gave ERAP1 inh 1, S100A4 inh HTS 2 and SIRT5 inh 1.
Screening Cn1cc(/C=C/c2cc[n+](C)cc2)c2cc(F)ccc21 returned ERAP1 inh 66*, S100A4 inh HTS 0, CAL PDZ FP-1 -1, CAL PDZ FP-2 1 and SIRT5 inh 11.
COc1cccc(N2CCN(CC(=O)NCc3ccccc3)CC2)c1 was read as DENV2 CPE rescue 8, ERAP1 inh -5, S100A4 inh HTS -3, CAL PDZ FP-1 50* and CAL PDZ FP-2 0.
Screening COC(=O)C[C@@H]1C[C@H]2c3cc(NC(=O)NC4CCCCC4)ccc3O[C@H]2[C@@H](CO)O1 returned DENV2 CPE rescue -3, ERAP1 inh 0, S100A4 inh HTS -4 and SIRT5 inh 0.

Assay outcomes deposited in PubChem by Broad Institute.
